Assay results taken from ChEMBL document CHEMBL1671789, “Evaluation of quinazoline analogues as glucocerebrosidase inhibitors with chaperone activity” (J Med Chem, 2011).
Substitutions are numbered along the chain they refer to. Activity calls are given as the source filed them.

How the values were obtained:
[1] = system: T1, Lysosomal acid glucosylceramidase (Homo sapiens), P04062 [N409S]; assay: Increase of GCase N370S mutant trafficking to lysosomes in human fibroblast cells assessed as colocalization of Gcase with Lamp2 at 10 uM after 5 days by immunofluorescence method; format: cell-based
T1 sequence (whole entry): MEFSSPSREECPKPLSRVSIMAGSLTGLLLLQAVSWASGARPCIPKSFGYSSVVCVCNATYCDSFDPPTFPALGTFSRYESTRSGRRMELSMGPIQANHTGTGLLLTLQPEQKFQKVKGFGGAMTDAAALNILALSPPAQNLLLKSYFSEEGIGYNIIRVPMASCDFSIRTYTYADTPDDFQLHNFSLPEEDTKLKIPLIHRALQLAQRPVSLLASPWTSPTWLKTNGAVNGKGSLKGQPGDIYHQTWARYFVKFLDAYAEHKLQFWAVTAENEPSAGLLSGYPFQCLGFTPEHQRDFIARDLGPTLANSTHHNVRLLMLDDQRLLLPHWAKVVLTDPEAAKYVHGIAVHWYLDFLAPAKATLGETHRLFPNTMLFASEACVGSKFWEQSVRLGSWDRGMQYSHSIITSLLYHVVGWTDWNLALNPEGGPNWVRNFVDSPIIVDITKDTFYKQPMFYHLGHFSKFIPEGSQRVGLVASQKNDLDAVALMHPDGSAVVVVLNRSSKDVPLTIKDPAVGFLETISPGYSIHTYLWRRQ
How it was run: (§1)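 Primary dermal fibroblasts from N370S/N370S Gaucher patients and a control, in chamber slides. Compounds given for five days, range 1 nM to 25 μM. Cells fixed in 3% paraformaldehyde and permeabilized with 0.1% Triton-X. Stained with rabbit anti-GCase R386 (1:500) and mouse anti-LAMP1 or LAMP-2 (1:100), then Alexa-conjugated secondaries and DAPI. Imaged by confocal microscopy for GC/LAMP2 colocalization.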

[2] = biological target: T2, Lysosomal acid glucosylceramidase (Homo sapiens) (UniProt P04062); assay: Increase of GCase trafficking to lysosomes in human fibroblast cells assessed as colocalization of Gcase with Lamp2 at 10 uM after 5 days by immunofluorescence method; format: cell-based; how it was run: as §1
T2 sequence (whole entry): T1 sequence (whole entry) with S409N

[3] = Inhibition of alpha-glucosidase
[4] = Inhibition of alpha-galactosidase
[5] = biological target: T2, Lysosomal acid glucosylceramidase (Homo sapiens); assay: Binding affinity to recombinant Gcase assessed as change in melting temperature at 400 uM by fluorescence thermal shift technique
How it was run: (§2)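 Differential scanning fluorometry on recombinant wild-type GC at 2 μM final with SYPRO Orange, in 150 mM phosphate/citrate pH 4.8. 12-point DMSO dilution series, final 0.1–600 μM, 2% DMSO final; DMSO-only control. Heated 20 to 95 °C at 0.1 °C/s. Fluorescence read at 490 nm excitation, 575 nm emission. Tm derived from melt curves; shift is relative to the protein-only control.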

[6] = biological target: T2, Lysosomal acid glucosylceramidase (Homo sapiens); assay: Binding affinity to recombinant Gcase assessed as change in melting temperature at 300 uM by fluorescence thermal shift technique; how it was run: as §2
[7] = biological target: T2, Lysosomal acid glucosylceramidase (Homo sapiens)
[8] = biological target: T2, Lysosomal acid glucosylceramidase (Homo sapiens); remark: listed apart in the source
[9] = biological target: T2, Lysosomal acid glucosylceramidase (Homo sapiens); remark: listed apart in the source
[10] = biological target: T2, Lysosomal acid glucosylceramidase (Homo sapiens); remark: listed apart in the source
[11] = biological target: T2, Lysosomal acid glucosylceramidase (Homo sapiens); remark: listed apart in the source
[12] = biological target: T2, Lysosomal acid glucosylceramidase (Homo sapiens); remark: listed apart in the source
[13] = biological target: T2, Lysosomal acid glucosylceramidase (Homo sapiens); remark: listed apart in the source
[14] = system: T1, Lysosomal acid glucosylceramidase (Homo sapiens), P04062 [N409S]; assay: Increase of GCase N370S mutant trafficking to lysosomes in human fibroblast cells assessed as colocalization of Gcase with Lamp2 at 5 uM after 5 days by immunofluorescence method; format: cell-based; how it was run: as §1
[15] = biological target: T2, Lysosomal acid glucosylceramidase (Homo sapiens); assay: Increase of GCase trafficking to lysosomes in human fibroblast cells assessed as colocalization of Gcase with Lamp2 at 5 uM after 5 days by immunofluorescence method; format: cell-based; how it was run: as §1
[16] = biological target: T2, Lysosomal acid glucosylceramidase (Homo sapiens); assay: Binding affinity to recombinant Gcase assessed as change in melting temperature at 600 uM by fluorescence thermal shift technique; how it was run: as §2
[17] = biological target: T2, Lysosomal acid glucosylceramidase (Homo sapiens); assay: Binding affinity to recombinant Gcase assessed as change in melting temperature at 500 uM by fluorescence thermal shift technique; how it was run: as §2
[18] = system: T1, Lysosomal acid glucosylceramidase (Homo sapiens), P04062 [N409S]; assay: Activity at recombinant Gcase N370S mutant in human spleen homogenates assessed as hydrolysis of 4-MU-beta-D-glucose at 50 uM; format: tissue-based
How it was run: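 Enzyme source: human spleen homogenate, 27 μg/well, in 50 mM citric acid/K2PO4 buffer pH 5 with 0.01% Tween20. Compound pin-transferred and preincubated 5 min at room temperature. Substrate 4MU-β-glc at 1 mM final, 45 min at 37 °C. Stopped with 1 M NaOH/1 M glycine pH 10. Fluorescence read at 365 nm excitation, 440 nm emission.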

| Compound | Activity [3] | Activity [4] | Activity [18] | other results |
| --- | --- | --- | --- | --- |
| CCCN1CCN(c2nc(-c3cccs3)nc3ccccc23)CC1 | inactive | inactive | inactive | – |
| Cc1ccc(S(=O)(=O)N2CCN(c3nc(C#N)nc4ccccc34)CC2)cc1 | inactive | inactive | inactive | – |
| Cc1ccc(S(=O)(=O)N2CCN(c3nc(-c4cccs4)nc4c3ncn4COC(=O)C(C)(C)C)CC2)cc1 | inactive | inactive | inactive | – |
| Cc1ccc(S(=O)(=O)N2CCN(c3nc(-c4ncccn4)nc4ccccc34)CC2)cc1 | inactive | inactive | inactive | – |
| CN1CCN(c2nc(-c3cccs3)nc3ccccc23)CC1 | inactive | inactive | inactive | – |
| Cc1ccc(S(=O)(=O)N2CCC(c3nc(-c4cccs4)nc4ccccc34)CC2)cc1 | inactive | inactive | inactive | – |
| OC[C@H]1CNC[C@@H](O)[C@@H]1O | inactive | inactive | – | Activity [1]: Active; Activity [2]: Active; ΔTm [17]: 8.75 °C; ΔTm [5]: 9.56 °C; ΔTm [6]: 8.98 °C; ΔTm [7]: 8.25 °C; ΔTm [8]: 7.94 °C; ΔTm [9]: 6.72 °C; ΔTm [10]: 5.5 °C; ΔTm [12]: 1.16 °C; ΔTm [13]: 0.4 °C |
| O=S(=O)(c1ccccc1)N1CCN(c2nccc(-c3cccs3)n2)CC1 | inactive | inactive | inactive | – |
| Cc1ccc(S(=O)(=O)N2CCN(c3nc(C(N)=O)nc4ccccc34)CC2)cc1 | inactive | inactive | inactive | – |

Continued, in another order:

| Activity [3] | Activity [4] | Activity [18] | Compound | other results |
| --- | --- | --- | --- | --- |
| inactive | inactive | – | O=S(=O)(c1ccc2ccccc2c1)N1CCN(c2nc(-c3cccs3)nc3ccccc23)CC1 | Activity [1]: Active; Activity [2]: Active; ΔTm [5]: 19.9 °C; ΔTm [6]: 19.8 °C; ΔTm [7]: 17.3 °C; ΔTm [8]: 14.5 °C; ΔTm [9]: 10.8 °C; ΔTm [10]: 4.35 °C; ΔTm [11]: 1.6 °C; ΔTm [12]: -0.19 °C; ΔTm [13]: -1.33 °C |
| inactive | inactive | – | O=S(=O)(c1ccc2c(c1)OCCO2)N1CCN(c2nc(-c3cccs3)nc3ccccc23)CC1 | Activity [14]: Active; Activity [15]: Active; ΔTm [16]: 24.3 °C; ΔTm [17]: 23.4 °C; ΔTm [5]: 22.8 °C; ΔTm [6]: 22.8 °C; ΔTm [7]: 20.7 °C; ΔTm [8]: 19.3 °C; ΔTm [9]: 13.3 °C; ΔTm [10]: 11.7 °C; ΔTm [11]: 5.39 °C; ΔTm [12]: 0.24 °C; ΔTm [13]: 0.37 °C |
| inactive | inactive | inactive | O=S(=O)(c1ccc(F)cc1)N1CCN(c2nc(-c3ccccc3)nc3cc(Cl)ccc23)CC1 | – |
| inactive | inactive | inactive | O=S(=O)(c1ccc(C(F)(F)F)cc1)N1CCN(c2nc(-c3cccs3)nc3cc(Cl)ccc23)CC1 | – |
| inactive | inactive | – | Cc1ccc(S(=O)(=O)N2CCN(c3nc(-c4cccs4)nc4ccccc34)CC2)cc1 | ΔTm [7]: 11 °C; ΔTm [8]: 9.89 °C; ΔTm [9]: 5.18 °C; ΔTm [10]: 0.84 °C; ΔTm [11]: -1.4 °C; ΔTm [12]: -0.09 °C; ΔTm [13]: 0.03 °C |
| inactive | inactive | inactive | O=S(=O)(c1ccccc1)N1CCN(c2nc(-c3ccc(F)cc3)nc3cc(Cl)ccc23)CC1 | – |
| inactive | inactive | inactive | O=S(=O)(c1ccc(F)cc1)N1CCN(c2nc(-c3cccs3)nc3cc(Cl)ccc23)CC1 | – |
| inactive | inactive | – | COc1ccccc1S(=O)(=O)N1CCN(c2nc(-c3cccs3)nc3ccccc23)CC1 | Activity [14]: Active; Activity [15]: Active; ΔTm [17]: 7.69 °C; ΔTm [5]: 8.09 °C; ΔTm [6]: 7.48 °C; ΔTm [7]: 6.86 °C; ΔTm [8]: 3.97 °C; ΔTm [9]: -0.76 °C; ΔTm [10]: -0.01 °C; ΔTm [12]: 0.55 °C; ΔTm [13]: 0.6 °C |
| inactive | inactive | inactive | O=S(=O)(c1ccc(F)cc1)N1CCN(c2nc(-c3cccc(Br)c3)nc3ccccc23)CC1 | – |
| inactive | inactive | inactive | Cc1ccc(S(=O)(=O)N2CCN(c3nc(-c4ccc(F)cc4)nc4cc(Cl)ccc34)CC2)cc1 | – |
| inactive | inactive | inactive | Cc1ccc(S(=O)(=O)N2CCN(c3nc(-c4cncnc4)nc4ccccc34)CC2)cc1 | – |
| inactive | inactive | inactive | O=S(=O)(c1ccc(Cl)cc1)N1CCN(c2nc(-c3ccc(Cl)cc3)nc3ccccc23)CC1 | – |
